Results on ten molecules are retold here after ChEMBL document CHEMBL4145668, “Dipeptide Prodrugs of the Glutamate Modulator Riluzole” (ACS Med Chem Lett, 2018).

One may read the Cmax as the highest concentration seen after dosing. Broadly, the Papp B→A is how fast a substance crosses the layer from the basolateral side. As usually defined, the Tmax is the time at which the peak concentration occurs. Broadly, the inhibition is the percentage by which the read-out fell short of the control. Usually efflux ratio stands for a quotient of directional permeabilities that is used to spot active efflux. The term Papp A→B denotes the apparent permeability from the apical to the basolateral side of a cell layer.

Data set [1] can be described thus: Prodrug conversion in simulated intestinal fluid assessed as riluzole formation by measuring compound half life at 0.01 mg/ml by LC/MS analysis. The format is ADME. The note with it: simulated gi fluid. In a few lines:
(§1)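 Each prodrug was incubated in pH 7.4 buffer, fresh rat serum, simulated gastric fluid or simulated intestinal fluid. Prodrug disappearance was followed for up to 2-4 h to derive a half-life in hours.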

Data set [2] can be described thus: Prodrug conversion in rat serum assessed as riluzole formation by measuring compound half life. The format is ADME, cell-free. In a few lines:
as §1

Data set [3] in a line: Prodrug conversion in simulated gastric fluid assessed as riluzole formation by measuring compound half life at 0.01 mg/ml by LC/MS analysis. The note with it: simulated gi fluid. The format is ADME. An outline of the steps:
as §1

A short description of data set [4]: Prodrug conversion in pH 7.4 buffer assessed as riluzole formation by measuring compound half life. The format is physicochemical. In a few lines:
as §1

For data set [5], the system named is Homo sapiens. The data set can be described thus: Antitumor activity against human C8161 cells xenografted in mouse assessed as tumor growth inhibition at 7.5 mg/kg, po administered once daily via gavage for 21 days measured at 7 days interval during compound dosing. The format is functional, organism-based. In a few lines:
(§2)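 Nude mice were inoculated in the flank with 10^6 human C8161 melanoma cells. When tumors reached 40 mm3, the mice were randomized into groups of similar tumor volume. Vehicle was DMSO. Dosing was daily by oral gavage for 21 days, and tumor growth was followed.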
(A xenograft is tissue or cells of one species grown in another, often human tumour cells in immunodeficient mice.)

A short description of data set [6]: Prodrug conversion in human liver microsomes assessed as riluzole formation by measuring half life. The format is ADME, microsome. In a few lines:
(§3)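 Prodrug stability was tested in human, mouse, rat and dog liver microsomes, and a half-life in minutes was reported.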
Background: Liver microsomes are a subcellular fraction often used to study metabolism.

Data set [7] has as its system Rattus norvegicus. In words: Half life in Sprague-Dawley rat assessed as riluzole level at 2.8 mg/kg, iv measured up to 8 hrs. As to conditions: in vivo. The format is ADME, organism-based.
The subject of data set [8] is Rattus norvegicus. In words: Cmax in Sprague-Dawley rat assessed as riluzole level at 14.6 mg/kg, po measured up to 8 hrs. On the set-up: dose 14.6 mg/kg, route oral. As to conditions: in vivo. The format is ADME, organism-based. An outline of the steps: (§4)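 Male Sprague-Dawley rats received a single oral dose. Plasma prodrug and riluzole levels were monitored up to eight hours after dosing.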

Data set [9] is described as follows: Apparent permeability across basolateral to apical side in human Caco2 cells. The note with it: Caco-2. The format is ADME, cell-based. An outline of the steps:
(§5)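 Bidirectional transport across Caco-2 monolayers was measured as Papp A-B and Papp B-A in nm/s. Efflux ratio was calculated as B-A over A-B.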

The nature of data set [10]: Prodrug conversion in mouse plasma xenografted with human C8161 cells assessed as riluzole formation at 4.9 to 14.8 mg/kg, po administered via gavage measured 2 hrs post dose. As to conditions: in vivo. The format is ADME, organism-based. In a few lines: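 In C8161 xenograft-bearing nude mice given daily oral gavage doses, plasma was sampled from selected animals 2 hours post dosing to check riluzole exposure.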

Data set [11] can be described thus: Prodrug conversion in dog liver microsomes assessed as riluzole formation by measuring half life. The format is ADME, Canis lupus familiaris, microsome. An outline of the steps: as §3
The nature of data set [12]: Prodrug conversion in mouse liver microsomes assessed as riluzole formation by measuring half life. The format is ADME, microsome. In a few lines:
as §3

A short description of data set [13]: Cmax in Sprague-Dawley rat at 2.8 mg/kg, iv. As to conditions: in vivo. The format is ADME, organism-based. Details: dose 2.8 mg/kg, route intravenous.
For data set [14], the system named is Rattus norvegicus. In words: Tmax in Sprague-Dawley rat assessed as riluzole level at 14.6 mg/kg, po measured up to 8 hrs. The format is ADME, organism-based. As to conditions: in vivo. In a few lines:
as §4

Data set [15] is described as follows: Tmax in Sprague-Dawley rat at 2.8 mg/kg, iv. The format is ADME, organism-based. The note with it: in vivo.
The test system of data set [16] is Rattus norvegicus. In words: AUClast in Sprague-Dawley rat assessed as riluzole level at 2.8 mg/kg, iv measured up to 8 hrs. The format is ADME, organism-based. Details: time < 8 hr, dose 2.8 mg/kg, route intravenous. The note with it: in vivo.
Data set [17] relates to Rattus norvegicus. The data set can be described thus: AUClast in Sprague-Dawley rat assessed as riluzole level at 14.6 mg/kg, po measured up to 8 hrs. The format is ADME, organism-based. On the set-up: time < 8 hr, dose 14.6 mg/kg, route oral. The note with it: in vivo. In a few lines: as §4
Data set [18] deals with Rattus norvegicus. In words: Tmax in Sprague-Dawley rat assessed as riluzole level at 2.8 mg/kg, iv measured up to 8 hrs. The format is ADME, organism-based. The note with it: in vivo.
In data set [19] the test system is Rattus norvegicus. The data set can be described thus: Cmax in Sprague-Dawley rat assessed as riluzole level at 2.8 mg/kg, iv measured up to 8 hrs. On the set-up: dose 2.8 mg/kg, route intravenous. The note with it: in vivo. The format is ADME, organism-based.
For a further data set, the target named is CYP2D6 (Homo sapiens, UniProt P10635). In words: Inhibition of CYP2D6 (unknown origin) at 10 uM relative to control. The format is ADME.
Sequence of CYP2D6 (P10635 whole entry): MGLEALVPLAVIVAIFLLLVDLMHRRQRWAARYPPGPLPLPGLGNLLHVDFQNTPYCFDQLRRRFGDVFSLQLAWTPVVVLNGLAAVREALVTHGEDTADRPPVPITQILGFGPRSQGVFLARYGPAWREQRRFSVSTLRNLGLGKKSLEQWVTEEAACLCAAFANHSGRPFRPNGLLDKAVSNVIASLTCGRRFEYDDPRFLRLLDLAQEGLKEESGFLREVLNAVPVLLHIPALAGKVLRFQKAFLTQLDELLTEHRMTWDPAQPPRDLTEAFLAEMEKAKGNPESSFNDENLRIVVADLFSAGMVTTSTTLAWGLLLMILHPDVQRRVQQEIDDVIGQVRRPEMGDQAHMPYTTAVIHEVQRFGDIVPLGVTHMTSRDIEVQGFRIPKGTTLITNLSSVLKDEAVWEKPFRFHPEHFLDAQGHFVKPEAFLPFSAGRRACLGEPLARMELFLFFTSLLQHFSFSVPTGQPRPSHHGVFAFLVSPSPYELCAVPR
The target in data set [20] is T1, CYP3A4 (Homo sapiens, UniProt P08684). In words: Inhibition of CYP3A4 (unknown origin) at 10 uM using midazolam as substrate relative to control. The format is ADME. As to conditions: probe midazolam.
T1 sequence (P08684 whole entry): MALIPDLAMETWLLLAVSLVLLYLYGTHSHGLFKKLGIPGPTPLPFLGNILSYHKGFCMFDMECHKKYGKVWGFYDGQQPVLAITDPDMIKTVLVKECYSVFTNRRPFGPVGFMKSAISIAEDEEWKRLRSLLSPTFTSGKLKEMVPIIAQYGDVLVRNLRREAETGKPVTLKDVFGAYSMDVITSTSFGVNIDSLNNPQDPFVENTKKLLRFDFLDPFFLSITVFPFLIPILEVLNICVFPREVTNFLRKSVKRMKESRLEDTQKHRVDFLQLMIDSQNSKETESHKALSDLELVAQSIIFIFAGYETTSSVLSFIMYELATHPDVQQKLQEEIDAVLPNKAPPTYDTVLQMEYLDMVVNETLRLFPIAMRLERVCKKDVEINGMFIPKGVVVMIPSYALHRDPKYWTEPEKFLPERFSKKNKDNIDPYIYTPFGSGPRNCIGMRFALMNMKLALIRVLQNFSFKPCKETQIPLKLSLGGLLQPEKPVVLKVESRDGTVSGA
The subject of data set [21] is Rattus norvegicus. In words: Oral bioavailability in Sprague-Dawley rat at 14.6 mg/kg. The format is ADME, organism-based. The note with it: in vivo. An outline of the steps: as §4
Data set [22] can be described thus: Efflux ratio of apparent permeability […] in human Caco2 cells. The format is ADME, cell-based. The note with it: Caco-2. (In general: Caco-2 cells form a polarised layer with tight junctions and transporters.)
Data set [23] deals with Homo sapiens. In words: Antitumor activity against human C8161 cells xenografted in mouse assessed as tumor growth inhibition at 4.9 to 14.8 mg/kg, po administered once daily via gavage for 21 days measured at 7 days interval during compound dosing. The format is functional, organism-based. In a few lines: as §2
Another data set addresses T2, CYP1A2 (Homo sapiens, UniProt P05177).
T2 sequence (P05177 whole entry): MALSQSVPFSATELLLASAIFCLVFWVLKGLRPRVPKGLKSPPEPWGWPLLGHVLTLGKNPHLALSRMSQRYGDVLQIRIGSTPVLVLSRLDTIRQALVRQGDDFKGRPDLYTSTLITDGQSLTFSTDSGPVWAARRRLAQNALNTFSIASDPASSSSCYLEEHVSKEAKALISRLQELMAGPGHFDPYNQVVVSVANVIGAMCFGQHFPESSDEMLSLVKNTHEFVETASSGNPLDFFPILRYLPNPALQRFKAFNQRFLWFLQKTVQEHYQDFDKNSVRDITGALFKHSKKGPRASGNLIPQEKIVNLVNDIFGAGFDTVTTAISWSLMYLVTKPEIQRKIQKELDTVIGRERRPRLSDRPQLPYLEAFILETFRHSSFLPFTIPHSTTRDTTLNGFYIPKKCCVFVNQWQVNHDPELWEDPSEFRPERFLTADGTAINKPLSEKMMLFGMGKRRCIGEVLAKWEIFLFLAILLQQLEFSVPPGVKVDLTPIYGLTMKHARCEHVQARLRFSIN
The data set can be described thus: Inhibition of CYP1A2 (unknown origin) at 10 uM relative to control. The format is ADME.

Data set [24] can be described thus: Apparent permeability across apical to basolateral side in human Caco2 cells. The format is ADME, cell-based. As to conditions: Caco-2. An outline of the steps: as §5
Data set [25] concerns the target T1, CYP3A4. The data set can be described thus: Inhibition of CYP3A4 (unknown origin) at 10 uM using testosterone as substrate relative to control. The note with it: probe testosterone. The format is ADME.
Data set [26] is described as follows: Prodrug conversion in rat liver microsomes assessed as riluzole formation by measuring half life. The format is ADME, microsome. In a few lines:
as §3

The source made the active and inactive calls. The calls are words filed in the database; no cut-off is given here.

On to `CC(C)(NC(=O)CN)C(=O)Nc1nc2ccc(OC(F)(F)F)cc2s1`, for which the values for the t1/2 in data set [1], in data set [2] and in [3] were below 1 h, 2 h and above 4 h, respectively.
As to `CC(C)NCC(=O)N(C)CC(=O)Nc1nc2ccc(OC(F)(F)F)cc2s1`, the t1/2 was above 4 h in [1], above 24 h in data set [4], above 2 h in data set [2] and above 4 h in [3].
For `CC(C)(C)NCC(=O)N1CCC[C@@H]1C(=O)Nc1nc2ccc(OC(F)(F)F)cc2s1`, the t1/2 in data set [4] is above 24 h; in [2], above 2 h.
As for `NCC(=O)N1CCC[C@@H]1C(=O)Nc1nc2ccc(OC(F)(F)F)cc2s1`, the t1/2 in data set [1] was below 1 h; in data set [4], 0.2 h; in data set [2], 0.25 h; in data set [3], 2.5 h.
Consider `Nc1nc2ccc(OC(F)(F)F)cc2s1`, for which the TGI result in the data set on Homo sapiens [5] is “Active”.
Take `CNCC(=O)N(C)CC(=O)Nc1nc2ccc(OC(F)(F)F)cc2s1`: the t1/2 is below 1 h in [1], below 0.1 h in data set [4], below 0.1 h in [2] and above 4 h in [3].
Take `CC(C)(C)NCC(=O)NC(C)(C)C(=O)Nc1nc2ccc(OC(F)(F)F)cc2s1`: the t1/2 in data set [1] is above 4 h; in data set [4] it was above 2 h; in [2], above 2 h; in data set [3], above 4 h.
Take `CCNCC(=O)N(C)CC(=O)Nc1nc2ccc(OC(F)(F)F)cc2s1`: the t1/2 in [1] is below 1 h; in [4], below 0.25 h; in data set [2] it was below 0.25 h; in [3] it was above 4 h.
In the case of `CN(CC(=O)Nc1nc2ccc(OC(F)(F)F)cc2s1)C(=O)CN`, the t1/2 in data set [4] and in [2] was below 0.1 h throughout.
On to `CN(CC(=O)Nc1nc2ccc(OC(F)(F)F)cc2s1)C(=O)CNC(C)(C)C`, for which the t1/2 in [6] was above 1 h; in data set [1] it was above 4 h; in the data set on Rattus norvegicus [7], 7.83 h; in [11], above 1 h; in data set [4], above 24 h; in [12], above 1 h. In addition, the t1/2 in data set [2] was above 2 h; in [3], above 4 h; in data set [26], above 1 h. Moreover, the Cmax in the data set on Rattus norvegicus [8] was 1587 ng/mL; in [13] it was 1730 ng/mL; with Rattus norvegicus [19], 187 ng/mL. For the same molecule, the Papp B→A in data set [9] was found to be 2.41 ×10⁻⁶ cm/s. In addition, in data set [10], the Drug metabolism entry is on record as “Metabolite_Detected”. Besides, the Tmax was 8 h with Rattus norvegicus [14], 0 h in data set [15] and 0.78 h in the data set on Rattus norvegicus [18]. Besides, the AUClast in the data set with Rattus norvegicus [16] is 1137 ng·h/mL; with Rattus norvegicus [17], 20518 ng·h/mL. Further, the inhibition at 10 µM at CYP2D6, against CYP3A4 [20], against CYP1A2 and on CYP3A4 [25] was below 10% throughout. This molecule showed a F in the data set with Rattus norvegicus [21] of 70%. In addition, the efflux ratio in data set [22] is 1.7. Further, in the data set with Homo sapiens [23], the TGI entry is “Active”. The apical-to-basolateral permeability (Papp A→B) in data set [24] was 1.38 ×10⁻⁶ cm/s.
